From ChEMBL document CHEMBL5661979, “Pharmacological inhibition of BMK1 suppresses tumor growth through promyelocytic leukemia protein” (Cancer Cell, 2010) come the findings set out here.

Structures are written as SMILES.

What all share (assay type): subcellular
For assay [1], the target named is Tyrosine-protein kinase Fer (Homo sapiens, UniProt P16591). The assay is described as follows: Inhibition of FER in human HeLa cells lysate pre incubated for 15 mins followed by ATP acyl phosphate probe addition and measured after 10 mins by LC-MS/MS analysis.
Sequence of Tyrosine-protein kinase Fer (P16591 whole entry): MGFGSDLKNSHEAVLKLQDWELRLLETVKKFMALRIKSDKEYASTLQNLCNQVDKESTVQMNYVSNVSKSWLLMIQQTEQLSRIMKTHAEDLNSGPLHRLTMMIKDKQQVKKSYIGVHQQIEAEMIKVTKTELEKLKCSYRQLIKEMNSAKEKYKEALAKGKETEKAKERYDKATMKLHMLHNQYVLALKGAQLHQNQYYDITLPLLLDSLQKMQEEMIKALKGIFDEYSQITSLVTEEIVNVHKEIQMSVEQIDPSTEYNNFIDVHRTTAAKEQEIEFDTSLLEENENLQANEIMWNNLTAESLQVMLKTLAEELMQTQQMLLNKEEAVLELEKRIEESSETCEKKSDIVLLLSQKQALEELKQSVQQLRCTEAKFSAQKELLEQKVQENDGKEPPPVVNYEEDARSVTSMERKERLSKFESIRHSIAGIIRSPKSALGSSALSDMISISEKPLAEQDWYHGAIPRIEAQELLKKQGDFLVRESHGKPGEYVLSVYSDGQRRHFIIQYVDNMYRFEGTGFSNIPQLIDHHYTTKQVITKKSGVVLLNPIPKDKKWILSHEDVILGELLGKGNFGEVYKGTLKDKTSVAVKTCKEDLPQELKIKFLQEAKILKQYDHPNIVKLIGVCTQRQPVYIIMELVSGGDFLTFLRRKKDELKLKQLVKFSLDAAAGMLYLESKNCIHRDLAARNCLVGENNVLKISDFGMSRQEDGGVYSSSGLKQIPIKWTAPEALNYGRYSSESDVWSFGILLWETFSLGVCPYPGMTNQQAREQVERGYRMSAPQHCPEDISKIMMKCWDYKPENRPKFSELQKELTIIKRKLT
The target in assay [2] is Serine/threonine-protein kinase mTOR (Homo sapiens, UniProt P42345). Briefly: Inhibition of FRAP in human HeLa cells lysate pre incubated for 15 mins followed by ATP acyl phosphate probe addition and measured after 10 mins by LC-MS/MS analysis.
Assay [3] deals with Tyrosine-protein kinase JAK1 (Homo sapiens, UniProt P23458). Briefly: Inhibition of JAK1 domain 2 in human HeLa cells lysate pre incubated for 15 mins followed by ADP acyl phosphate probe addition and measured after 10 mins by LC-MS/MS analysis.
Assay [4] concerns the target Ribosomal protein S6 kinase alpha-5 (Homo sapiens, UniProt O75582). Briefly: Inhibition of MSK1 domain 1 K2 site in human HeLa cells lysate pre incubated for 15 mins followed by ADP acyl phosphate probe addition and measured after 10 mins by LC-MS/MS analysis.
The target of assay [5] is STE20-related kinase adapter protein beta (Homo sapiens, UniProt Q9C0K7). Briefly: Inhibition of ALS2CR2 in human HeLa cells lysate pre incubated for 15 mins followed by ADP acyl phosphate probe addition and measured after 10 mins by LC-MS/MS analysis. An outline of the steps: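 HeLa cell lysates (5 mg/mL total protein) were preincubated with inhibitor at 0, 0.8, 2, 10 or 50 μM for 15 min. ATP or ADP acylphosphate probe was then added (5 μM final) for 10 min, and reactions were stopped with urea. Up to four fragment ions per kinase probe-peptide were quantified by targeted MS. % inhibition was taken relative to untreated lysate. Run in duplicate.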
Sequence of STE20-related kinase adapter protein beta (Q9C0K7 whole entry, the tested form may be a part): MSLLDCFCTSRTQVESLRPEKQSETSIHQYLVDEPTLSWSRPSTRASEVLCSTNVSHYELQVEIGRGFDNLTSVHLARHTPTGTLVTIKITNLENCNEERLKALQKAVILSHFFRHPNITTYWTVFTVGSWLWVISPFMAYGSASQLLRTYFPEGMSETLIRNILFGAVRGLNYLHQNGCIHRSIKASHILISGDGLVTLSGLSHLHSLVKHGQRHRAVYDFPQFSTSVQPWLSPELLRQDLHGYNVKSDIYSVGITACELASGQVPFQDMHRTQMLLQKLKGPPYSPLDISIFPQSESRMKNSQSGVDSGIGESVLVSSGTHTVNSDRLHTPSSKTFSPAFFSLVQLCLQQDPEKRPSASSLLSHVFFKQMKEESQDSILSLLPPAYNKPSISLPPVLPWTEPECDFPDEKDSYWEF

In assay [6] the target is T1, Serine/threonine-protein kinase ULK3 (Homo sapiens) (UniProt Q6PHR2).
T1 sequence (whole entry): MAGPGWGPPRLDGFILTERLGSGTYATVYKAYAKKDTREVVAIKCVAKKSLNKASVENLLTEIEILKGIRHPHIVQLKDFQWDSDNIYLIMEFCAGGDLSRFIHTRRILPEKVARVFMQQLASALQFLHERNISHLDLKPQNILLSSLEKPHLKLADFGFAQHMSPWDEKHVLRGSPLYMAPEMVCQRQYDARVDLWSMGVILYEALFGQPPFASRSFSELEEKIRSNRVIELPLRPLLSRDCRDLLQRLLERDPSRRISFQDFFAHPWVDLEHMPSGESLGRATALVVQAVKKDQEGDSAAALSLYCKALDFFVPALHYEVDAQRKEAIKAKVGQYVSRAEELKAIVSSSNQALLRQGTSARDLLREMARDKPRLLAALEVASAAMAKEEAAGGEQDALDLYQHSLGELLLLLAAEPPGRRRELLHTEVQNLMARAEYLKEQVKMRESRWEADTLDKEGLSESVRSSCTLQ
Briefly: Inhibition of ULK3 in human HeLa cells lysate at 50 uM pre incubated for 15 mins followed by ADP acyl phosphate probe addition and measured after 10 mins by LC-MS/MS analysis relative to control. To be noted: time 25.0 min.

For assay [7], the target named is T2, Serine/threonine-protein kinase 3 (Homo sapiens) (UniProt Q13188).
T2 sequence (whole entry): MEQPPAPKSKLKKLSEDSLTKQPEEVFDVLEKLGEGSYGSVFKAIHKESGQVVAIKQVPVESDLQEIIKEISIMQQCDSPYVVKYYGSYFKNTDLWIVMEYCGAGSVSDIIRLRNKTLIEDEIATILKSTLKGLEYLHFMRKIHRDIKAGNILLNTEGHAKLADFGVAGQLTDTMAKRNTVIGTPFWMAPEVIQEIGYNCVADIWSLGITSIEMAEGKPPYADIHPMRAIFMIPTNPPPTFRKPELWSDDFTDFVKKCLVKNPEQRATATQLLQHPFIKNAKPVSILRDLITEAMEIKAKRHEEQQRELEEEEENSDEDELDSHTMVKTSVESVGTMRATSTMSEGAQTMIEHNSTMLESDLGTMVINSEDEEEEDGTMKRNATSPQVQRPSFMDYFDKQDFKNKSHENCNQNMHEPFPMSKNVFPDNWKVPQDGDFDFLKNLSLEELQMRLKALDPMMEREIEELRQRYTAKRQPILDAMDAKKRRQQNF
The assay is described as follows: Inhibition of MST2 in human HeLa cells lysate at 2 uM pre incubated for 15 mins followed by ADP acyl phosphate probe addition and measured after 10 mins by LC-MS/MS analysis relative to control. To be noted: time 25.0 min.

For assay [8], the target named is Calcium/calmodulin-dependent protein kinase type 1D (Homo sapiens, UniProt Q8IU85). Briefly: Inhibition of CAMK1d in human HeLa cells lysate at 2 uM pre incubated for 15 mins followed by ADP acyl phosphate probe addition and measured after 10 mins by LC-MS/MS analysis relative to control. To be noted: time 25.0 min. An outline of the steps: (§1)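 KiNativ-type profiling in HeLa lysate (5 mg/mL total protein). Lysate preincubated 15 min with inhibitor at 50, 10, 2, 0.8 or 0 μM, then ATP or ADP acylphosphate probe added (5 μM final) for 10 min. Reaction stopped with urea and analysed by targeted MS, using up to four fragment ions per kinase peptide-probe conjugate. % inhibition calculated against untreated lysate. Duplicate reactions.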
Sequence of Calcium/calmodulin-dependent protein kinase type 1D (Q8IU85 whole entry, looked up, the tested form may be a part): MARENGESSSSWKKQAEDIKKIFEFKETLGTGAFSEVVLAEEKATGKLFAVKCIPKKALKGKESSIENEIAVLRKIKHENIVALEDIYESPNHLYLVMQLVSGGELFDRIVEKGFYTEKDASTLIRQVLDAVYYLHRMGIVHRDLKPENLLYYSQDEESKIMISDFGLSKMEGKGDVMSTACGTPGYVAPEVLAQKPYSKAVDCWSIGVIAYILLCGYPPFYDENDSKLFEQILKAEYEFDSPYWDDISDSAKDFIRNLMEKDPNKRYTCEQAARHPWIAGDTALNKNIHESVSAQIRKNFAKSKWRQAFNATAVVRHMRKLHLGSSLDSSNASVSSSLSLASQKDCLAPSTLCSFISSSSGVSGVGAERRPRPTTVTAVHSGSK

Assay [9] deals with Calcium/calmodulin-dependent protein kinase type II subunit delta (Homo sapiens, UniProt Q13557). The assay is described as follows: Inhibition of CAMK2d in human HeLa cells lysate at 50 uM pre incubated for 15 mins followed by ATP acyl phosphate probe addition and measured after 10 mins by LC-MS/MS analysis relative to control. To be noted: time 25.0 min. An outline of the steps:
as §1

Assay [10] addresses T3, Interleukin-1 receptor-associated kinase 4 (Homo sapiens) (UniProt Q9NWZ3).
T3 sequence (whole entry): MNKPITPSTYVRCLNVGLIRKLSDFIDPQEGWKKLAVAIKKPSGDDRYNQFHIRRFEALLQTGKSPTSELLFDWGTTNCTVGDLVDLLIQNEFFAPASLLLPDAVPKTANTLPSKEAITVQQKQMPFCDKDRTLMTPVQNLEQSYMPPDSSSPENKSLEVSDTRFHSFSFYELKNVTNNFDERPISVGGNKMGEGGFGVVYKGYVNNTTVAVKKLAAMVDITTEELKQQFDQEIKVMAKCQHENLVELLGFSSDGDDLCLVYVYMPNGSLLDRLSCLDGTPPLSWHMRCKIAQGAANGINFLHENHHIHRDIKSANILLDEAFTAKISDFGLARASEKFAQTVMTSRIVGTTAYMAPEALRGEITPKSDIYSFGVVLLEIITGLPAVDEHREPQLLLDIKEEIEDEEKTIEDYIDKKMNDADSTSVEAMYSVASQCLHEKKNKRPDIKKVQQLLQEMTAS
The assay is described as follows: Inhibition of IRAK4 in human HeLa cells lysate at 50 uM pre incubated for 15 mins followed by ATP acyl phosphate probe addition and measured after 10 mins by LC-MS/MS analysis relative to control. To be noted: time 25.0 min.

Assay [11] addresses Tyrosine-protein kinase CSK (Homo sapiens, UniProt P41240). The assay is described as follows: Inhibition of CSK in human HeLa cells lysate at 50 uM pre incubated for 15 mins followed by ATP acyl phosphate probe addition and measured after 10 mins by LC-MS/MS analysis relative to control. To be noted: time 25.0 min.
Assay [12] deals with Ephrin type-B receptor 4 (Homo sapiens) (UniProt P54760). Briefly: Inhibition of EphB4 in human HeLa cells lysate at 2 uM pre incubated for 15 mins followed by ATP acyl phosphate probe addition and measured after 10 mins by LC-MS/MS analysis relative to control. To be noted: time 25.0 min.
Sequence of Ephrin type-B receptor 4 (Homo sapiens) (P54760 whole entry): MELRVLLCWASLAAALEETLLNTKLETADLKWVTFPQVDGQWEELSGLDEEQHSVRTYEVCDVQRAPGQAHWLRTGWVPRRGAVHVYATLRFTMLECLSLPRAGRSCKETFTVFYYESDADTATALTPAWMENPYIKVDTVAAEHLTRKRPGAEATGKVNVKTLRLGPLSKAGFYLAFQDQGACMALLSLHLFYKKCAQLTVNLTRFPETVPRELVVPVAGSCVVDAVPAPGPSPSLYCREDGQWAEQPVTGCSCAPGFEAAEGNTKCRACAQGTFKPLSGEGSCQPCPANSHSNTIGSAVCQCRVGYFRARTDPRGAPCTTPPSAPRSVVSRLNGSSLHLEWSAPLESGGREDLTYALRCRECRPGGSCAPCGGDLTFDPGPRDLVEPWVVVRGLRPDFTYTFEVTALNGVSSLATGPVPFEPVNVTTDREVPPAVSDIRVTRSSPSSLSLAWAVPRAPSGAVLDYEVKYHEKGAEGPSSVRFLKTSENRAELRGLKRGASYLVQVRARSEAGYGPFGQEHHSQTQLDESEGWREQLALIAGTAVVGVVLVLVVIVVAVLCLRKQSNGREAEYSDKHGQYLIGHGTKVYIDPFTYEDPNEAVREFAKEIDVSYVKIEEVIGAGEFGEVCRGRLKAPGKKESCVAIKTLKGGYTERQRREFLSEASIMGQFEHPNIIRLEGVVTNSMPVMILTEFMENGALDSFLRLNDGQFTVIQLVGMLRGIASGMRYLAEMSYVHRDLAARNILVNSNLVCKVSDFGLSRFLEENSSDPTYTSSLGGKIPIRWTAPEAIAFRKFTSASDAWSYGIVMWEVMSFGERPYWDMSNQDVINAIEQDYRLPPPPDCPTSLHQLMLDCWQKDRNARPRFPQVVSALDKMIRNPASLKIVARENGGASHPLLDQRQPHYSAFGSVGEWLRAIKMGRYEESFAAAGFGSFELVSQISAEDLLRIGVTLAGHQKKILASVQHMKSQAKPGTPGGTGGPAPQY

By IC50 is commonly meant the concentration at which inhibition is half-maximal. Lower therefore signals greater potency. In general, inhibition refers to the change of the read-out against control, counted positive when it falls.

Sequence of Tyrosine-protein kinase CSK (P41240 2-450 limits assumed): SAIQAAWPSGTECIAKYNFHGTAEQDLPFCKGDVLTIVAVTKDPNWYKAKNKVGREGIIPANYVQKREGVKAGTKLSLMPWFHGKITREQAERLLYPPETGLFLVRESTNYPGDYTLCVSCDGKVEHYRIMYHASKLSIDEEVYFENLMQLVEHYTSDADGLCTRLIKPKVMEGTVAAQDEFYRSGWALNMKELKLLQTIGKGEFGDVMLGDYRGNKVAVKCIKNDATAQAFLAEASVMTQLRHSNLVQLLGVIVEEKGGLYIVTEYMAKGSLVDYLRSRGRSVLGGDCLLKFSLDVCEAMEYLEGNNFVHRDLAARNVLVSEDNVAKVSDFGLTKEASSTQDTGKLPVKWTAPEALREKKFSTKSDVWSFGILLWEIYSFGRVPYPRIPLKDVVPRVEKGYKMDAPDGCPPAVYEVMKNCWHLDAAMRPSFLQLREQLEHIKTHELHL
Sequence of Calcium/calmodulin-dependent protein kinase type II subunit delta (Q13557 whole entry): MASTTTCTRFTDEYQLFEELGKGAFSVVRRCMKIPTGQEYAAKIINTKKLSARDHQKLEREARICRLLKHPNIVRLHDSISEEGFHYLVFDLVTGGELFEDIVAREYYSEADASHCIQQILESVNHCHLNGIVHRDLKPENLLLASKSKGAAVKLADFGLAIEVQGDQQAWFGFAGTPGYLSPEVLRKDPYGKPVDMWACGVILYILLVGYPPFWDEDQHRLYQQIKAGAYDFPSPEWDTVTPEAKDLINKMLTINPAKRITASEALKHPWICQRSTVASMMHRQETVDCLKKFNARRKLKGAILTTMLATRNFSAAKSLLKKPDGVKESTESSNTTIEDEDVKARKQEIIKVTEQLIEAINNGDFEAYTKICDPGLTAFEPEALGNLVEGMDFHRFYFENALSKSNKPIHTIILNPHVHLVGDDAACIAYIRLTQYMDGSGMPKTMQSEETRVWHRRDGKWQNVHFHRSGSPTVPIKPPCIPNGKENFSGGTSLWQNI
Sequence of Ribosomal protein S6 kinase alpha-5 (O75582 whole entry, the tested form may be a part): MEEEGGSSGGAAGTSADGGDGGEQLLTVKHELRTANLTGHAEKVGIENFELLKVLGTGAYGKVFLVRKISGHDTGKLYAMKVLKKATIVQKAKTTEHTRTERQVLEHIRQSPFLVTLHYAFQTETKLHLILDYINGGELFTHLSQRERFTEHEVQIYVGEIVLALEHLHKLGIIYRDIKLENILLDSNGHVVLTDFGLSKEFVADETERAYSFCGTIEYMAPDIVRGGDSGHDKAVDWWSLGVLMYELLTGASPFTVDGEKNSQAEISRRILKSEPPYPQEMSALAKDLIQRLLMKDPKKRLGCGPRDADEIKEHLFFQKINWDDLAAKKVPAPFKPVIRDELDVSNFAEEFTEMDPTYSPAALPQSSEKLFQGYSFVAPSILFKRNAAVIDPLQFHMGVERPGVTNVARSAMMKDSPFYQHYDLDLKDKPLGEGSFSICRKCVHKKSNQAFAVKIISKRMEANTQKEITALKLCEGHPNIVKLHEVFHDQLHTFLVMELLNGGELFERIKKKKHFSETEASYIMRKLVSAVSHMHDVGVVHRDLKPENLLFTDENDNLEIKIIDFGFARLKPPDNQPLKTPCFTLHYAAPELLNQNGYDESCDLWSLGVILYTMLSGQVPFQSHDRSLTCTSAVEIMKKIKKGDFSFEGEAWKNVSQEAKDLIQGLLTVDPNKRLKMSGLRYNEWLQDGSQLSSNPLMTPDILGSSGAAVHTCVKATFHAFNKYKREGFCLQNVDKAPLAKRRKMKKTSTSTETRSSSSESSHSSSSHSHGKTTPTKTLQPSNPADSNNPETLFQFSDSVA

`CCOc1cc(N2CCC(O)CC2)ccc1Nc1ncc2c(n1)N(C)c1ccccc1C(=O)N2C`: the IC50 in assay [1], in [2], in assay [3], in assay [4] and in assay [5] was above 50 µM each time. The inhibition in [6] was found to be 19.4%; in assay [7], 26.2%; in assay [8] it was 4.7%; in assay [9], 40.8%; in assay [10], 15.6%; in assay [11], 0.9%. Besides, the inhibition in [12] was -5.4%.
